Many of the other results were omitted from the sample, so hits are more common in it than they were.
IDH1 mut inh = blocks human IDH1 R132H reductase activity | O75874 | diaphorase/resazurin fluorescence, 60 min | inhibition, % at 10 µM | hit rate 0.18% among 70,000 | AID 624101; in the data active = inhibition above about 34%; inconclusive = no clear call, values can overlap the other calls; inactive = below about 11%;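 note: 0% = DMSO and 100% = no enzyme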
Target sequence (O75874 whole entry R132H): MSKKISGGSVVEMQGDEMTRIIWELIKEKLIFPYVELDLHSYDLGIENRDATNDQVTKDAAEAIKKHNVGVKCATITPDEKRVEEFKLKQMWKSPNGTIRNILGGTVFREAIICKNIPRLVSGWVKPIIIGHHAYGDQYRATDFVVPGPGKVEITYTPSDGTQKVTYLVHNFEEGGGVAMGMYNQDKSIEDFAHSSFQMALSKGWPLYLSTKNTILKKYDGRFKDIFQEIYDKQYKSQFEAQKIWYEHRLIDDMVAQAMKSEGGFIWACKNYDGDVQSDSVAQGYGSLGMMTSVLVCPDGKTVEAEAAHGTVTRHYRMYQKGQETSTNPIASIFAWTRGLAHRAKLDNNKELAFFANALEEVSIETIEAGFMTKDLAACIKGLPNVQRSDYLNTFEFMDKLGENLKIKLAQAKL
T cruzi growth-1 = T. cruzi proliferation inhibition | hit rate 5.9% among 77,000 | T. cruzi beta-gal in NIH3T3, GalScreen luminescence, 90 h | inhibition, % at 8.34 µM;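 active = mean inhibition above about 93%, with at least 55% of replicates each passing it, limit read from the data, passing the limit was not always enough; inconclusive = only one of those two conditions holds; inactive = neither condition holds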
KDM4C inh = KDM4C (human) demethylase inhibition; Q9H3R0; GST-KDM4C 2-372, H3K9me3 peptide, LANCE TR-FRET; inhibition, % at 12.5 µM; hit rate 0.15% among 96,000; AID 720574;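 active = mean replicate inhibition above about 25%, with at least 55% of replicates also reaching it, limit read from the data, passing the limit was not always enough; inconclusive = only one of those two conditions met; inactive = neither condition met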
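Test system – GST-tagged GASC-1 (JMJD2C) catalytic fragment, aa 2-372 · Medium – HEPES buffer, pH 7.5, plus ascorbate · Reagent – H3K9me3 peptide with Fe(II)/2OG · Compound – one test concentration per compound · Timing – 30 min reaction, 60 min detection, RT · Technique – TR-FRET with Eu antibody and ULight streptavidin, EDTA stop · Read-out basis – inhibition from TR-FRET ratio decrease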
T cruzi growth-2 = inhibitors of T. cruzi proliferation; shares compounds with T cruzi growth-1; T. cruzi beta-gal in NIH3T3, GalScreen luminescence, 90 h; inhibition, % at 8.35 µM; hit rate 72% among 5,600; AID 651739;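 active = mean replicate inhibition above about 95% and at least 55% of replicates individually reaching it, limit read from the data; inconclusive = only one of the two criteria is met; inactive = neither criterion is met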
T cruzi growth-3 = inhibitors of T. cruzi proliferation. shares compounds with T cruzi growth-1. T. cruzi beta-gal in NIH3T3, GalScreen luminescence, 90 h. inhibition, % at 2.09 µM. hit rate 21% among 5,600;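 active = mean inhibition above about 95%, with at least 55% of replicates also reaching it, limit read from the data; inconclusive = meets just one of the two conditions; inactive = meets neither condition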;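 note: plate controls were neutral control median for no effect and positive control median for full effect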
NIH3T3 tox = cytotoxicity in mouse NIH/3T3 fibroblasts; shares compounds with T cruzi growth-1; NIH/3T3 viability, CellTiter-Glo ATP luminescence, 90 h; cytotoxicity (signal decrease), % at 8.35 µM; hit rate 14% among 5,600; AID 651742;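 active = mean signal decrease across replicates above about 35% based on untreated-well scatter, with enough replicates individually passing, limit read from the data; inconclusive = no rule stated though some were filed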;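 note: 0% = median of neutral control wells and 100% = median of positive control wells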
NIH3T3 tox 2 = cytotoxicity in mouse NIH/3T3 fibroblasts; hit rate 56% among 5,600; inhibition, % at 24.9 µM; AID 651744; shares compounds with T cruzi growth-1; NIH/3T3 viability, CellTiter-Glo ATP luminescence, 90 h;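 active = mean loss of cell viability signal at or above a set limit, and enough replicates individually reaching it; inconclusive = meets only the mean limit or only the replicate share; inactive = meets neither condition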;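 note: 0% = median of neutral control wells and 100% = median of positive control wells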
An asterisk follows results filed as active; ? = inconclusive; · = no result shown.

SMILES	IDH1 mut inh	T cruzi growth-1	KDM4C inh	T cruzi growth-2	T cruzi growth-3	NIH3T3 tox	NIH3T3 tox 2
COCC#Cc1ccc([C@H]2[C@@H](CO)N3CCCCN(C(=O)Nc4cc(F)ccc4F)C[C@H]23)cc1	·	101*	1	104*	62	-1	89*
C[C@@H]1CN([C@@H](C)CO)C(=O)Cc2cc(NC(=O)CCN3CCOCC3)ccc2O[C@H]1CN(C)C(=O)Nc1ccccc1	-1	6	-3	·	·	·	·
Cc1ccc(NS(=O)(=O)c2cccc(C(=O)Nc3ccccc3C(=O)O)c2)cc1	-2	·	·	·	·	·	·
CN1c2ccc(C#Cc3cccnc3)cc2[C@H]2[C@H](CCN2C(=O)C2CCCCC2)[C@@H]1CO	·	83	2	·	·	·	·
Cc1ccnc(NC(c2ccc([N+](=O)[O-])cc2)c2ccc3ccc(C)nc3c2O)c1 (configuration not stated)	1	·	·	·	·	·	·
O=S(=O)(c1ccccc1)N1CCCCN2[C@@H](CO)[C@H](c3ccc(-c4ccccc4F)cc3)[C@@H]2C1	·	105*	-1	104*	74	31	106*
OC[C@@H]1[C@H](c2ccc(-c3ccc(F)cc3)cc2)[C@@H]2CN(Cc3cccnc3)CCCCN12	·	123*	0	106*	66	28	95*
O=C(C[C@H]1CC[C@H]2[C@@H](COC[C@@H](O)CN2S(=O)(=O)c2ccc(Cl)cc2)O1)N[C@@H]1CCN(Cc2ccccc2)C1	·	96*	-1	?	71	-11	0
C[C@@H]1CN([C@@H](C)CO)C(=O)Cc2cc(NC(=O)Cc3cn(C)c4ccccc34)ccc2O[C@H]1CN(C)Cc1ccc(Cl)c(Cl)c1	0	95	-2	·	·	·	·
C[C@@H]1CN([C@H](C)CO)C(=O)c2cc(NC(=O)Nc3ccc(C(F)(F)F)cc3)ccc2O[C@@H](C)CCCCO[C@@H]1CN(C)C(=O)C1CCCCC1	·	121*	0	92	116*	-12	23
COc1ccc(S(=O)(=O)N2CC[C@@H]3[C@H]2c2cc(C#Cc4cccnc4)ccc2N[C@@H]3CO)cc1	·	66	-2	·	·	·	·
CCC(C)C(O)C(C)(O)/C=C/C1=CC2=C(Cl)C(=O)C(C)(O)C(O)C2=CO1 (configuration not stated)	0	·	·	·	·	·	·
C[C@@H]1CCCCO[C@@H](CN(C)C(=O)C2CCCCC2)[C@H](C)CN([C@@H](C)CO)C(=O)c2cc(NC(=O)Nc3ccc(C(F)(F)F)cc3)ccc2O1	0	121*	-1	97*	108*	-9	9
Cc1ccc(NS(=O)(=O)c2cc(C(=O)NCC3CCCO3)ccc2Cl)c(C)c1 (configuration not stated)	0	·	·	·	·	·	·
COc1ccc(NC(=O)CN(c2ccc(Cl)c(Cl)c2)S(C)(=O)=O)cc1OC	0	·	·	·	·	·	·
O=C(c1ccncc1)N1CCCCN2[C@H](C1)[C@@H](c1ccc(-c3ccccc3)cc1)[C@@H]2CO	·	9	-1	·	·	·	·
CCc1ccc(-n2nc3cc(C)c(NC(=O)COc4ccccc4[N+](=O)[O-])cc3n2)cc1	1	·	·	·	·	·	·
COc1c(O)c(C(=O)/C=C\c2ccccc2)c(OC)c(OC)c1OC	-1	·	·	·	·	·	·
O=C(CSc1nnc(-c2ccccn2)n1-c1ccccc1)Nc1cc(C(F)(F)F)ccc1Cl	1	·	·	·	·	·	·
Cn1c(SCC(=O)O)nnc1-c1ccccc1	1	·	·	·	·	·	·
C[C@H](CO)N1C[C@H](C)[C@@H](CN(C)C(=O)Nc2cccc3ccccc23)OCCCC[C@H](C)Oc2ccc(NS(=O)(=O)c3ccc(F)cc3)cc2C1=O	·	105*	-2	106*	?	-20	14
Cc1ccc(-c2ccc3c(c2)O[C@@H](CN(C)C(=O)Nc2ccccc2)[C@H](C)CN([C@H](C)CO)S3(=O)=O)cc1	0	·	-1	·	·	·	·
C[C@@H]1CN([C@@H](C)CO)C(=O)c2cc(C#CCN(C)C)cnc2O[C@H]1CN(C)S(=O)(=O)c1ccccc1	-1	97*	3	102*	87	-23	-6
Cc1ccc(C)c(N(CC(=O)Nc2ccc(I)cc2)S(C)(=O)=O)c1	0	·	·	·	·	·	·
CC(C)C#Cc1ccc([C@H]2[C@H]3CN(C(=O)NC(C)C)CCCCN3[C@H]2CO)cc1	·	54	-1	·	·	·	·
SMILES	IDH1 mut inh	T cruzi growth-1	KDM4C inh	T cruzi growth-2	T cruzi growth-3	NIH3T3 tox	NIH3T3 tox 2
CCCC#Cc1cnc2c(c1)C(=O)N([C@H](C)CO)C[C@@H](C)[C@H](CN(C)Cc1cccnc1)O2	0	7	0	·	·	·	·
CCc1ccc2oc(-c3cccc(NC(=O)COc4ccccc4)c3)nc2c1	0	·	·	·	·	·	·
CCOC(=O)CSc1ncnc2scc(-c3ccc(Cl)cc3)c12	0	·	·	·	·	·	·
O=C(CN1C(=O)c2cccc3cccc1c23)NCc1ccco1	0	·	·	·	·	·	·
CC(C)C#Cc1ccc2c(c1)O[C@@H](CN(C)Cc1cccnc1)[C@@H](C)CN([C@H](C)CO)S2(=O)=O	·	?	0	99*	79	25	23
Cc1cc(Cl)ccc1NC(=O)CN(C)S(=O)(=O)c1ccc(F)cc1	0	·	·	·	·	·	·
C[C@@H]1CN([C@H](C)CO)S(=O)(=O)c2ccc(C#CC3CC3)cc2O[C@H]1CN(C)C(=O)Cc1ccncc1	7	79	1	·	·	·	·
Cc1ccccc1-n1nnnc1SCC(=O)Nc1cccc(Cl)c1Cl	0	·	·	·	·	·	·
CC(C)NC(=O)N1[C@H](CO)[C@H](c2ccc(C#CC3CCCC3)cc2)[C@@H]1C#N	0	93	-2	·	·	·	·
Cc1ccccc1S(=O)(=O)N1CCCCN2[C@H](C1)[C@H](c1ccc(-c3cccc(F)c3)cc1)[C@@H]2CO	·	103*	-1	103*	106*	-12	57*
CC(C)CC#Cc1ccc2c(c1)O[C@H](CN(C)C(=O)Cc1ccncc1)[C@@H](C)CN([C@@H](C)CO)S2(=O)=O	0	?	1	·	·	·	·
C[C@@H]1CN([C@@H](C)CO)C(=O)c2cccc(NC(=O)C3CCOCC3)c2O[C@@H]1CN(C)C(=O)Nc1cccc2ccccc12	-2	100*	-1	-19	15	5	15
CN(C)C=NC(=O)c1ccc(-c2cccs2)s1	0	·	·	·	·	·	·
C[C@@H]1CN([C@H](C)CO)S(=O)(=O)c2ccc(C#CCN(C)C)cc2O[C@@H]1CN(C)Cc1cccnc1	1	75	4	·	·	·	·
O=C(CSc1nc(O)cc(=O)[nH]1)Nc1cccc(C(F)(F)F)c1	0	·	·	·	·	·	·

High-throughput results as filed in PubChem BioAssay.
